According to ChEMBL document CHEMBL1124774, “Synthesis and biological activity of some derivatives of rifamycin P” (1990):
Values after ≈ are worked out from the molar mass of the structure shown.

Tests used:
Escherichia coli = test: In vitro antibacterial activity of compound against Escherichia coli SKF 12140; assay type: functional
Klebsiella pneumoniae = test: In vitro antibacterial activity of compound against Klebsiella pneumoniae ISM; assay type: functional
[1] = system: Mycobacterium tuberculosis; test: In vitro antibacterial activity of compound against Mycobacterium tuberculosis H37Rv ATCC 9660; assay type: functional
Neisseria gonorrhoeae = test: In vitro antibacterial activity of compound against Neisseria gonorrhoeae ISM 68/126; assay type: functional
Pseudomonas aeruginosa = test: In vitro antibacterial activity of compound against Pseudomonas aeruginosa ATCC 10145; assay type: functional
How it was run: (§1)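 Twofold microdilution MIC in Iso-Sensitest broth over 128-0.0001 µg/mL. Inoculum was 10^4 cfu/mL, with incubation at 37 °C for 18-24 h.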

Proteus vulgaris = test: In vitro antibacterial activity of compound against Proteus vulgaris X19H ATCC 881; assay type: functional
[2] = system: Staphylococcus epidermidis; test: In vitro antibacterial activity of compound against Staphylococcus epidermidis ATCC 12228; assay type: functional; how it was run: as §1
Streptococcus pyogenes [3] = test: In vitro antibacterial activity of compound against Streptococcus pyogenes C 203 SKF 13400; assay type: functional
How it was run: (§2)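 Streptococcal MICs were run by twofold microdilution in Todd-Hewitt broth over 128-0.0001 µg/mL. Inoculum was 10^4 cfu/mL, with incubation at 37 °C for 18-24 h.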

Staphylococcus aureus [4] = test: In vitro antibacterial activity of compound against Staphylococcus aureus Tour L 165; assay type: functional; how it was run: as §1
Streptococcus pneumoniae = test: In vitro antibacterial activity of compound against Streptococcus pneumoniae UC 41; assay type: functional; how it was run: as §2
Enterococcus faecalis = test: In vitro antibacterial activity of compound against Streptococcus faecalis ATCC 7080.; assay type: functional; how it was run: as §1
Haemophilus influenzae = test: In vitro antibacterial activity of compound against Haemophilus influenzae ATCC 19418; assay type: functional
Mycobacterium avium [5] = test: 50% inhibition of the 20 Mycobacterium (MAC) avium complex clinical isolates; assay type: functional
How it was run: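 Agar-dilution MICs, 2-fold dilutions over 128-0.0001 μg/mL, on Middlebrook 7H10 agar with 2% glycerol and 10% OADC. Organisms from Loevenstein-Jensen slants were grown in 7H9 broth with 0.5% Tween and 10% OADC, adjusted to McFarland no. 1, and spotted with a multipoint inoculator. Plates were sealed and incubated at 22, 30 or 37 °C for 4-20 days depending on strain.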

Mycobacterium avium [6] = test: 90% inhibition of the 20 Mycobacterium avium complex (MAC) clinical isolates
Mycobacterium avium [7] = test: Minimum inhibitory concentration of compound against 20 Mycobacterium avium complex (MAC) clinical isolates
Streptococcus pyogenes [8] = test: Inhibitory concentration of compound against Streptococcus pyogenus septicemia in the mouse, administarted in OS route; assay type: functional
How it was run: (§3)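 Male and female CD1 mice (18-22 g) were infected ip with S. pyogenes C203, with the challenge set so untreated mice died within 48 h. Groups of five received a single treatment immediately after infection. ED50 was calculated from the percentage surviving at each dose on day 10.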

Streptococcus pyogenes [9] = test: Inhibitory concentration of compound against Streptococcus pyogenus septicemia in the mouse, administarted in subcutaneous route; assay type: functional; conditions: sc; how it was run: as §3
Streptococcus pyogenes [10] = test: Minimum inhibitory concentration of compound against Streptococcus pyogenus septicemia in the mouse; assay type: functional
Staphylococcus aureus [11] = test: Activity in the murine model (subcutaneous route) of Staphylococcus aureus tour septicemia; assay type: functional; conditions: sc
How it was run: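 Male and female CD1 mice (18-22 g) were infected ip with S. aureus Tour. The challenge was set so untreated mice died within 48 h. Groups were five mice, dosed once daily for 3 days starting immediately after infection. ED50 was calculated on day 10 from the percentage surviving at each dose.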

SMILES | MIC (Escherichia coli) [µg/mL] | MIC (Klebsiella pneumoniae) [µg/mL] | MIC [1] [µg/mL] | MIC (Neisseria gonorrhoeae) [µg/mL] | MIC (Pseudomonas aeruginosa) [µg/mL] | MIC (Proteus vulgaris) [µg/mL] | MIC [2] [µg/mL] | MIC (Streptococcus pyogenes [3]) [µg/mL] | MIC (Staphylococcus aureus [4]) [µg/mL] | MIC (Streptococcus pneumoniae) [µg/mL] | MIC (Enterococcus faecalis) [µg/mL] | MIC (Haemophilus influenzae) [µg/mL] | MIC50 (Mycobacterium avium [5]) [µg/mL] | MIC90 (Mycobacterium avium [6]) [µg/mL] | MIC (Mycobacterium avium [7]) [µg/mL] | ED50 (Streptococcus pyogenes [8]) [mg/kg] | ED50 (Streptococcus pyogenes [9]) [mg/kg] | MIC (Streptococcus pyogenes [10]) [µg/mL] | ED50 (Staphylococcus aureus [11]) [mg/kg]
COC1/C=C/OC2(C)Oc3c(C)c(O)c4c(O)c(c5sc(N6CCN(C(=O)OCc7ccccc7)CC6)nc5c4c3C2=O)NC(=O)/C(C)=C\C=C\C(C)C(O)C(C)C(O)C(C)C(OC(C)=O)C1C (stereo not given) | > 128 | > 128 | 0.5 (≈ 0.522 µM) | 0.125 (≈ 0.131 µM) | 32 (≈ 33.4 µM) | 64 (≈ 66.9 µM) | 0.032 (≈ 0.0334 µM) | 0.125 (≈ 0.131 µM) | 0.063 (≈ 0.0658 µM) | 0.063 (≈ 0.0658 µM) | 2 (≈ 2.09 µM) | 0.125 (≈ 0.131 µM) | – | – | – | – | – | – | –
COC1/C=C/OC2(C)Oc3c(C)c(O)c4c(O)c(c5sc(N6CCOCC6)nc5c4c3C2=O)NC(=O)/C(C)=C\C=C\C(C)C(O)C(C)C(O)C(C)C(OC(C)=O)C1C (stereo not given) | 16 (≈ 19.4 µM) | 32 (≈ 38.8 µM) | 2 (≈ 2.43 µM) | 0.125 (≈ 0.152 µM) | 16 (≈ 19.4 µM) | 8 (≈ 9.71 µM) | 0.063 (≈ 0.0765 µM) | 0.032 (≈ 0.0388 µM) | 0.002 (≈ 0.00243 µM) | 0.016 (≈ 0.0194 µM) | 1 (≈ 1.21 µM) | 0.5 (≈ 0.607 µM) | 32 (≈ 38.8 µM) | 128 (≈ 155 µM) | > 16 | – | – | – | –
COC1/C=C/OC2(C)Oc3c(C)c(O)c4c(O)c(c5scnc5c4c3C2=O)NC(=O)/C(C)=C\C=C\C(C)C(O)C(C)C(O)C(C)C(O)C1C (stereo not given) | 16 (≈ 23 µM) | 16 (≈ 23 µM) | 0.5 (≈ 0.718 µM) | 0.125 (≈ 0.179 µM) | 8 (≈ 11.5 µM) | 4 (≈ 5.74 µM) | 0.008 (≈ 0.0115 µM) | 0.125 (≈ 0.179 µM) | 0.032 (≈ 0.0459 µM) | 0.125 (≈ 0.179 µM) | 4 (≈ 5.74 µM) | 0.125 (≈ 0.179 µM) | – | – | – | – | – | – | –
CCCCN(CCCC)c1nc2c(s1)c1c(O)c3c(O)c(C)c4c(c32)C(=O)C(C)(O/C=C/C(OC)C(C)C(OC(C)=O)C(C)C(O)C(C)C(O)C(C)/C=C/C=C(/C)C(=O)N1)O4 (stereo not given) | > 128 | > 128 | – | 2 (≈ 2.31 µM) | > 128 | > 128 | 0.125 (≈ 0.144 µM) | 0.125 (≈ 0.144 µM) | 0.063 (≈ 0.0727 µM) | 0.063 (≈ 0.0727 µM) | 4 (≈ 4.62 µM) | 1 (≈ 1.15 µM) | 1 (≈ 1.15 µM) | 2 (≈ 2.31 µM) | 0.25 (≈ 0.289 µM) | 1.23 | 1.62 | 0.125 (≈ 0.144 µM) | –
CCNc1nc2c(s1)c1c(O)c3c(O)c(C)c4c(c32)C(=O)C(C)(O/C=C/C(OC)C(C)C(OC(C)=O)C(C)C(O)C(C)C(O)C(C)/C=C/C=C(/C)C(=O)N1)O4 (stereo not given) | 16 (≈ 20.5 µM) | 32 (≈ 40.9 µM) | 0.125 (≈ 0.16 µM) | 0.125 (≈ 0.16 µM) | 4 (≈ 5.12 µM) | 8 (≈ 10.2 µM) | 0.032 (≈ 0.0409 µM) | 0.063 (≈ 0.0806 µM) | 0.063 (≈ 0.0806 µM) | 0.063 (≈ 0.0806 µM) | 1 (≈ 1.28 µM) | 0.125 (≈ 0.16 µM) | 32 (≈ 40.9 µM) | 64 (≈ 81.8 µM) | 8 (≈ 10.2 µM) | > 4 | – | 0.063 (≈ 0.0806 µM) | –
COC1/C=C/OC2(C)Oc3c(C)c(O)c4c(O)c(c5sc(N6CCN(C)CC6)nc5c4c3C2=O)NC(=O)/C(C)=C\C=C\C(C)C(O)C(C)C(O)C(C)C(O)C1C (stereo not given) | 8 (≈ 10.1 µM) | 16 (≈ 20.1 µM) | 1 (≈ 1.26 µM) | 1 (≈ 1.26 µM) | 16 (≈ 20.1 µM) | 8 (≈ 10.1 µM) | 0.125 (≈ 0.157 µM) | 0.063 (≈ 0.0792 µM) | 0.008 (≈ 0.0101 µM) | 0.063 (≈ 0.0792 µM) | 1 (≈ 1.26 µM) | 0.125 (≈ 0.157 µM) | – | – | – | – | – | – | 10
CCCCNc1nc2c(s1)c1c(O)c3c(O)c(C)c4c(c32)C(=O)C(C)(O/C=C/C(OC)C(C)C(OC(C)=O)C(C)C(O)C(C)C(O)C(C)/C=C/C=C(/C)C(=O)N1)O4 (stereo not given) | 16 (≈ 19.8 µM) | 64 (≈ 79 µM) | – | 0.125 (≈ 0.154 µM) | 8 (≈ 9.88 µM) | 16 (≈ 19.8 µM) | 0.016 (≈ 0.0198 µM) | 0.063 (≈ 0.0778 µM) | 0.032 (≈ 0.0395 µM) | 0.063 (≈ 0.0778 µM) | 1 (≈ 1.23 µM) | 0.125 (≈ 0.154 µM) | 32 (≈ 39.5 µM) | 64 (≈ 79 µM) | 2 (≈ 2.47 µM) | > 10 | 6.6 | 0.063 (≈ 0.0778 µM) | –
CCOC(=O)N1CCN(c2nc3c(s2)c2c(O)c4c(O)c(C)c5c(c43)C(=O)C(C)(O/C=C/C(OC)C(C)C(OC(C)=O)C(C)C(O)C(C)C(O)C(C)/C=C/C=C(/C)C(=O)N2)O5)CC1 (stereo not given) | 16 (≈ 17.9 µM) | 32 (≈ 35.8 µM) | 2 (≈ 2.23 µM) | 0.125 (≈ 0.14 µM) | 32 (≈ 35.8 µM) | 16 (≈ 17.9 µM) | 0.063 (≈ 0.0704 µM) | 0.063 (≈ 0.0704 µM) | 0.063 (≈ 0.0704 µM) | 0.063 (≈ 0.0704 µM) | 4 (≈ 4.47 µM) | 0.125 (≈ 0.14 µM) | – | – | – | – | – | – | –
